pIC50, pKi: −log10 of the molar value.

Data set [1] deals with Human immunodeficiency virus 1. Description: microbe, parasite or virus in culture. It is filed as functional, organism-based. Particulars: Human immunodeficiency virus 1, U-87 MG.
In data set [2] the test system is Rattus norvegicus. As to the kind of experiment: Area under curve (0-6 hr) value in rat at a concentration of 10 mg/kg after peroral administration. Conditions: in vivo, po. It is filed as ADME, organism-based. Set-up: time < 6 hr, dose 10 mg/kg, route oral.
For data set [3], the target named is C-C chemokine receptor type 5 (Homo sapiens, UniProt P51681). Description: Inhibition of RANTES binding to C-C chemokine receptor type 5.
Data set [4] concerns Rattus norvegicus. Description: Area under curve (0-6 hr) value in rat at a concentration of 10 mg/kg, peroral administration. Conditions: in vivo, po. Set-up: time < 6 hr, dose 10 mg/kg, route oral. Format: ADME, organism-based.
Data set [5] has as its system Rattus norvegicus. Description: Oral bioavailability was evaluated in rat at a dose of 10 mg/kg. It is filed as ADME, organism-based. Particulars: in vivo. The method, boiled down:
(§1)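 Rat pharmacokinetics using the amorphous tartrate salt. Dosing was 10 mg/kg iv in 20% hydroxypropyl-β-cyclodextrin and 10 mg/kg po in 0.4% methylcellulose. […] Oral bioavailability was derived by comparing oral with iv exposure.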

Data set [6] concerns Rattus norvegicus. Description: In vivo pharmacokinetic parameter, Area under curve (AUC) was measured in rat after 10 mg/kg iv administration. Format: ADME, organism-based. Further details: dose 10 mg/kg, route intravenous. The method, boiled down: as §1
Data set [7] has as its system Canis familiaris. Description: In vivo pharmacokinetic parameter, Area under curve (AUC) was measured in dog after 1 mg/kg iv administration.
The nature of data set [8]: In vivo pharmacokinetic parameter, half-life (t1/2) was measured in dog after 1 mg/kg iv administration.
Data set [9] is described as follows: Oral bioavailability was evaluated in monkey at a dose of 2 mg/kg. Particulars: simiiformes, in vivo.
Data set [10] can be described thus: In vivo pharmacokinetic parameter, half-life (t1/2) was measured in rat after 10 mg/kg iv administration. Further details: dose 10 mg/kg, route intravenous. Format: ADME, organism-based. The method, boiled down:
as §1

The subject of data set [11] is Canis familiaris. As to the kind of experiment: Oral bioavailability was evaluated in dog at a dose of 3 mg/kg. Conditions: in vivo.
The nature of data set [12]: In vivo pharmacokinetic parameter, Area under curve (AUC) was measured in monkey after 2 mg/kg iv administration. Particulars: simiiformes.
The nature of data set [13]: In vivo pharmacokinetic parameter, half-life (t1/2) was measured in monkey after 2 mg/kg iv administration. Conditions: simiiformes.
Data set [14] is described as follows: In vivo pharmacokinetic parameter, half-life (t1/2) was measured in dog after 1 mg/kg iv administration. The source holds these as a separate data set.

Sequence of C-C chemokine receptor type 5 (P51681 whole entry): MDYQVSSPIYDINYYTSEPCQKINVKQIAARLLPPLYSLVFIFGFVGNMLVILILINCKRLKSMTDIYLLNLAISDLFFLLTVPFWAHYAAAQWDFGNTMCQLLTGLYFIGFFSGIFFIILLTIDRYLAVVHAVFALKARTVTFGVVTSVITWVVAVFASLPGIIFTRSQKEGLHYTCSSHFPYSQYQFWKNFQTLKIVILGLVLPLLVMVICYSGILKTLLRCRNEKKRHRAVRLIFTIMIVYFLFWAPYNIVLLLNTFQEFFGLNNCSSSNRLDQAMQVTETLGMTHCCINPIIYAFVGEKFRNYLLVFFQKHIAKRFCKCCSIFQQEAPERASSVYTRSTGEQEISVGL

As to `CO/N=C(\c1ccc(Br)cc1)C1CCN(C2(C)CCN(C(=O)c3c(N)cccc3Cl)CC2)CC1`, the negative-log IC50 (pIC50) (usually −log10 of the IC50, conventionally taken in molar units) in [1] is 9.22. This molecule yielded an AUC 0-6h with Rattus norvegicus [2] of 610 ng·h/mL. Also, in [3], the pKi – broadly, the Ki on a negative log10 scale, so that one unit is a factor of ten – is 8.47.

In turn, `CCO/N=C(\c1ccc(Br)cc1)C1CCN(C2(C)CCN(C(=O)c3c(C)ccnc3C)CC2)CC1` gave a pIC50 in [1] of 9.70. In the data set with Rattus norvegicus [2], the AUC 0-6h is 2100 ng·h/mL. The pKi in [3] was 8.96.

As to `CO/N=C(\c1ccc(Br)cc1)C1CCN(C2(C)CCN(C(=O)c3c(C)cc[n+]([O-])c3C)CC2)CC1`, the pIC50 in [1] is 8.25. In addition, the AUC 0-6h in the data set on Rattus norvegicus [2] came out at 2400 ng·h/mL. In addition, in [3], the negative logarithm of the Ki (pKi) is 7.74.

`Cc1cccc(C)c1C(=O)N1CCC(C)(N2CCC(C(=O)c3ccc(Br)cc3)CC2)CC1` gave a pIC50 in [1] of 7.89. The molecule also showed a pKi in data set [3] of 7.27.

For the molecule `Cc1cccc(C)c1C(=O)N1CCC(C)(N2CCC(Cc3ccc(Br)cc3)CC2)CC1`, the AUC 0-6h with Rattus norvegicus [4] came to 40 ng·h/mL. The molecule further showed a pIC50 in data set [1] of 8.00. The pKi in data set [3] was 7.18.

With `CO/N=C(\c1ccc(Br)cc1)C1CCN(C2(C)CCN(C(=O)c3c(C)cccc3O)CC2)CC1`, the negative-log IC50 (pIC50) in [1] is 8.40. Also, the AUC 0-6h in the data set with Rattus norvegicus [2] turned out to be 3000 ng·h/mL.

As to `Cc1cccc(C)c1C(=O)N1CCC(C)(N2CCC(Oc3ccc(Br)cc3)CC2)CC1`, the pKi in data set [3] is 7.54.

For `COc1ccc(S(=O)(=O)c2ccc(CC3CCN(C4CCN(C(=O)c5ccc(F)c6ccccc56)CC4)CC3)cc2)cc1`, the negative logarithm of the Ki (pKi) in [3] is 7.18.

Consider `CO/N=C(\c1ccc(Br)cc1)C1CCN(C2(C)CCN(C(=O)c3c(C)cccc3N)CC2)CC1`, for which the negative logarithm of the IC50 (pIC50) in data set [1] was 9.30. The molecule further displayed an AUC 0-6h with Rattus norvegicus [2] of 1300 ng·h/mL. This molecule also gave a pKi in [3] of 8.35.

In [1], `CO/N=C(/c1ccc(Br)cc1)C1CCN(C2CCN(C(=O)c3c(C)cccc3C)CC2)CC1` had a pIC50 of 8.92. The molecule further returned an AUC 0-6h with Rattus norvegicus [2] of 1400 ng·h/mL. Besides, the pKi in [3] is 8.70.

Regarding `CO/N=C(/c1ccc(Br)cc1)C1CCN(C2(C)CCN(C(=O)c3c(C)cccc3C)CC2)CC1`, in data set [1], the pIC50 was 8.55. In the data set with Rattus norvegicus [2], the AUC 0-6h was found to be 1200 ng·h/mL. In [3], this molecule showed a pKi of 7.60.

The molecule `CON=C(c1ccc(Br)cc1)C1CCN(C2(C)CCN(C(=O)c3c(C)cccc3C)CC2)CC1` had a pIC50 in [1] of 8.82. Further, the AUC 0-6h with Rattus norvegicus [2] worked out at 2100 ng·h/mL.

Molecule `Cc1cccc(C)c1C(=O)N1CCC(C)(N2CCC(Nc3ccc(Br)cc3)CC2)CC1` showed a pIC50 in data set [1] of 8.26. Besides, in the data set with Rattus norvegicus [2], the AUC 0-6h was found to be 150 ng·h/mL.

Molecule `CO/N=C(\c1ccc(Br)cc1)C1CCN(C2(C)CCN(C(=O)c3c(C)ccnc3C)CC2)CC1` showed a pIC50 in data set [1] of 9.30. The molecule also displayed an AUC 0-6h in the data set with Rattus norvegicus [2] of 1900 ng·h/mL. Further, the pKi in data set [3] was 8.96.

Take `CCO/N=C(\c1ccc(Br)cc1)C1CCN(C2(C)CCN(C(=O)c3c(C)cccc3C)CC2)CC1`: in data set [1], the pIC50 was 8.89. Also, the AUC 0-6h in the data set with Rattus norvegicus [2] amounted to 1000 ng·h/mL. This molecule gave a negative logarithm of the Ki (pKi) in data set [3] of 8.74.

In data set [1], `CCO/N=C(/c1ccc(Br)cc1)C1CCN(C2(C)CCN(C(=O)c3c(C)cccc3C)CC2)CC1` had a pIC50 of 8.04. The same molecule showed a pKi in [3] of 7.32.

On to `CCO/N=C(\c1ccc(Br)cc1)C1CCN(C2(C)CCN(C(=O)c3c(C)cc[n+]([O-])c3C)CC2)CC1` [ANCRIVIROC], for which the BA in the data set on Rattus norvegicus [5] was determined as 63%; in [9] it was 52%; in the data set with Canis familiaris [11], 92%. In addition, the area under the curve (AUC) (commonly the area under the concentration-time curve, a measure of exposure) was 13000 ng·h/mL with Rattus norvegicus [6], 2800 ng·h/mL with Canis familiaris [7] and 7400 ng·h/mL in data set [12]. Besides, the half-life (as a rule, how long it takes for the measured level to halve) in [8] was 10 h; in data set [10] it was 5 h; in data set [13], 6 h; in data set [14], 10 h. Moreover, the negative-log IC50 (pIC50) in [1] is 9.22. Moreover, the AUC 0-6h with Rattus norvegicus [2] came to 6500 ng·h/mL. The pKi in [3] is 8.68.

These data come from ChEMBL document CHEMBL1134621, “Discovery of 4-[(Z)-(4-bromophenyl)- (ethoxyimino)methyl]-1'-[(2,4-dimethyl-3- pyridinyl)carbonyl]-4'-methyl-1,4'- bipiperidine N-oxide (SCH 351125): an orally bioavailable human CCR5 antagonist for the treatment of HIV infection” (J Med Chem, 2001).
